Here are results for two compounds from paper PMC4624502 (Experimental eye research, 2015).

Assay [1] addresses T1, zIRBP (zebrafish IRBP, gene II product, full-length two-module) (Danio rerio, UniProt F1Q9N9).
T1 sequence (F1Q9N9 22-615): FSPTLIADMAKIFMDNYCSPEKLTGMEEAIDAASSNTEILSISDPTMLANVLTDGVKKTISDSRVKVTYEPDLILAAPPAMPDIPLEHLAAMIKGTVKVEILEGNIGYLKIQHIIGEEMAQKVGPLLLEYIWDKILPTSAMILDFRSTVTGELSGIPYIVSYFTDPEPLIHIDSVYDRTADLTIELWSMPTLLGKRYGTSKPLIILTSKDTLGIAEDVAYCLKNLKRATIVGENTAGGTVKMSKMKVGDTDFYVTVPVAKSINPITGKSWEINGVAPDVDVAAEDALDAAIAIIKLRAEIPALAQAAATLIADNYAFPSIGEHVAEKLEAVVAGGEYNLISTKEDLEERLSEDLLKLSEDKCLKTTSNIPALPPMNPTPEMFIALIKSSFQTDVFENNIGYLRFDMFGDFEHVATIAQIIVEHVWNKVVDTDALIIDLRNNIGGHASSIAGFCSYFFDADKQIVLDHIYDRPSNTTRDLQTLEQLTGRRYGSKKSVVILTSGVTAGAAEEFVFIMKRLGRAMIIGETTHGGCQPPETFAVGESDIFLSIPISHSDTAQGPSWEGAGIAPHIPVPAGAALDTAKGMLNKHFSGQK
Description: fluorescence titration, enhancement of retinol fluorescence. Format: binding. Summed up:
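Full-length zIRBP was expressed in E. coli BL21(DE3), His-trap purified, TEV-cleaved, and anion-exchange polished (>98% pure). Retinol in ethanol was added in 0.5 µL aliquots at 1 min intervals to 1 µM protein or to buffer (final alcohol ≤2%). Fluorescence was read at ex 330/em 480 nm with oleic acid at 0.0–0.112 µM. Kd came from a nonlinear least-squares one-site Hill fit.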

In assay [2] the target is T2, zebrafish IRBP module 1 (z1) (Danio rerio, UniProt F1Q9N9).
T2 sequence (F1Q9N9 22-330): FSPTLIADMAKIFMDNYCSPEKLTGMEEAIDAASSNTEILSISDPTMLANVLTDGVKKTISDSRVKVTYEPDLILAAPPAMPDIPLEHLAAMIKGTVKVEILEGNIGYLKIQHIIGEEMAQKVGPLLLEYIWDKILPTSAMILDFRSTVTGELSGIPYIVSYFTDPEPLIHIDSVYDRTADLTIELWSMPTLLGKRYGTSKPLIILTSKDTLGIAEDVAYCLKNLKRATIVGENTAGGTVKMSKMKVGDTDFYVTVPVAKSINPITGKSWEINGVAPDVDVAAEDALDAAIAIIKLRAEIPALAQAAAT
Description: X-ray crystal structure, […] Å. Format: binding. As to conditions: oleic acid in hydrophobic pocket of domain A; pH 7.5, PEG 8000.

Structures are written as SMILES.

For `CC1=C(/C=C/C(C)=C/C=C/C(C)=C/CO)C(C)(C)CCC1` [all-trans retinol], the equilibrium dissociation constant (Kd) (commonly the equilibrium constant for the complex coming apart) in assay [1] turned out to be 910 ± 50 nM.

Turning to `CCCCCCCC/C=C\CCCCCCCC(=O)O` [oleic acid], the “X-ray crystal structure, 1.90 Å” value in assay [2] is “electron density for an extended oleic acid molecule in domain A”.
